EPA's CvTdb concentration-time database
One block for each compound: values may come before it.

Columns and labels:
Hamster = assay: concentration in plasma after dosing; settings: dosed: 2,4-Dichlorophenoxyacetic acid, 8.0 mg/kg, iv, Male, Syrian Golden
In short: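 Points were largely digitised from plot screenshots with WebPlotDigitizer or otherwise copied from tables, and they remain in the units each source reported. They come from published in vivo toxicokinetic studies and two structured collections. Sampling and analytical methods follow each source and were often not reported.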

Rat [1] = assay: concentration in plasma after dosing; settings: dosed: 2,4-Dichlorophenoxyacetic acid, 2.0 mg/kg, iv, Male, Sprague-Dawley
Mouse [2] = assay: concentration in plasma after dosing; settings: 10 min; dosed: 2-Hydroxy-4-methoxybenzophenone; 500 mg/kg; oral; Male; B6C3F1
Mouse [3] = assay: concentration in plasma after dosing; settings: 0.25 h; dosed: 2-Hydroxy-4-methoxybenzophenone; 50 mg/kg; iv; Female; B6C3F1
Mouse [4] = assay: concentration in plasma after dosing; settings: 0.25 h; dosed: 2-Hydroxy-4-methoxybenzophenone; 50 mg/kg; iv; Male; B6C3F1
Rat [5] = assay: concentration in plasma after dosing; settings: dosed: 2-Hydroxy-4-methoxybenzophenone, 250 mg/kg, oral, Female, F344
Rat [6] = assay: concentration in plasma after dosing; settings: dosed: 2-Hydroxy-4-methoxybenzophenone, 500 mg/kg, oral, Female, F344
Rat [7] = assay: concentration in plasma after dosing; settings: dosed: 2-Hydroxy-4-methoxybenzophenone, 500 mg/kg, oral, Female, F344; remark: listed apart in the source
Rat [8] = assay: concentration in plasma after dosing; settings: dosed: Methyleugenol, 37 mg/kg, oral, Male, F344/N
Rat [9] = assay: concentration in plasma after dosing; settings: dosed: Methyleugenol, 37 mg/kg, iv, Female, F344
Rat [10] = assay: concentration in plasma after dosing; settings: dosed: Methyleugenol, 37 mg/kg, oral, Female, F344/N
Rat [11] = assay: concentration in kidney after dosing; settings: 3 h; dosed: Perfluorohexane-1-sulphonic acid – potassium salt; 16 mg/kg; oral; Female; Harlan Sprague Dawley
Rat [12] = assay: concentration in liver after dosing; settings: 192 h; dosed: Perfluorohexane-1-sulphonic acid – potassium salt; 16 mg/kg; oral; Female; F344
Rat [13] = assay: concentration in kidney after dosing; settings: 1200 h; dosed: Perfluorohexane-1-sulphonic acid – potassium salt; 16 mg/kg; oral; Male; Harlan Sprague Dawley
Rat [14] = assay: concentration in plasma after dosing; settings: dosed: Perfluorohexane-1-sulphonic acid – potassium salt, 4 mg/kg, oral, Male, F344
Rat [15] = assay: concentration in brain after dosing; settings: 3 h; dosed: Perfluorohexane-1-sulphonic acid – potassium salt; 16 mg/kg; oral; Female; Harlan Sprague Dawley
Rat [16] = assay: concentration in liver after dosing; settings: 96 h; dosed: Perfluorohexane-1-sulphonic acid – potassium salt; 16 mg/kg; oral; Female; Harlan Sprague Dawley
Rat [17] = assay: concentration in liver after dosing; settings: 12 h; dosed: Perfluorohexane-1-sulphonic acid – potassium salt; 16 mg/kg; oral; Female; F344
Rat [18] = assay: concentration in brain after dosing; settings: 192 h; dosed: Perfluorohexane-1-sulphonic acid – potassium salt; 16 mg/kg; oral; Female; F344
Rat [19] = assay: concentration in brain after dosing; settings: 24 h; dosed: Perfluorohexane-1-sulphonic acid – potassium salt; 16 mg/kg; oral; Female; F344
Rat [20] = assay: concentration in brain after dosing; settings: 12 h; dosed: Perfluorohexane-1-sulphonic acid – potassium salt; 16 mg/kg; oral; Female; F344
Rat [21] = assay: concentration in plasma after dosing; settings: 1.5 h; dosed: Primidone; 80 mg/kg; oral; Female; F344
Rat [22] = assay: concentration in plasma after dosing; settings: 3 h; dosed: Primidone; 30 mg/kg; oral; Male; F344
Rat [23] = assay: concentration in plasma after dosing; settings: dosed: Pyridine, 5 mg/kg, iv, Male, F344
Rat [24] = assay: concentration in brain after dosing; settings: 6 h; dosed: alpha-Thujone; 50 mg/kg; oral; Female; Harlan Sprague Dawley
Rat [25] = assay: concentration in plasma after dosing; settings: 5 min; dosed: alpha-Thujone; 25 mg/kg; oral; Male; Harlan Sprague Dawley
Rat [26] = assay: concentration in plasma after dosing; settings: 1.5 h; dosed: alpha-Thujone; 25 mg/kg; oral; Male; Harlan Sprague Dawley
Rat [27] = assay: concentration in plasma after dosing; settings: 1.5 h; dosed: alpha-Thujone; 25 mg/kg; oral; Male; Harlan Sprague Dawley; remark: listed apart in the source
Rat [28] = assay: concentration in plasma after dosing; settings: 10 min; dosed: alpha-Thujone; 25 mg/kg; oral; Male; Harlan Sprague Dawley
Rat [29] = assay: concentration in plasma after dosing; settings: 3 h; dosed: alpha-Thujone; 50 mg/kg; oral; Female; Harlan Sprague Dawley

SMILES: O=C(O)COc1ccc(Cl)cc1Cl [2,4-Dichlorophenoxyacetic acid]
concentration in plasma (Hamster; 10 min): 30200 ng/mL
concentration in plasma (Hamster; 0.5 h): 10700 ng/mL
concentration in plasma (Hamster; 1 h): 1700 ng/mL
concentration in plasma (Rat [1]; 2.5 min): 26200 ng/mL
concentration in plasma (Rat [1]; 0.25 h): 15300 ng/mL
concentration in plasma (Rat [1]; 0.5 h): 6490 ng/mL
concentration in plasma (Rat [1]; 0.75 h): 6000 ng/mL
concentration in plasma (Rat [1]; 2 h): 1910 ng/mL
concentration in plasma (Rat [1]; 2.5 h): 720 ng/mL
concentration in plasma (Rat [1]; 3 h): 282 ng/mL

concentration in plasma (Mouse [2]): 1690 ng/mL
concentration in plasma (Mouse [3]): 1260 ng/mL
concentration in plasma (Mouse [4]): 1970 ng/mL
concentration in plasma (Rat [5]; 10 min): 119 ng/mL
concentration in plasma (Rat [5]; 3 h): 148 ng/mL
concentration in plasma (Rat [6]; 10 min): 116 ng/mL
concentration in plasma (Rat [6]; 10 h): 206 ng/mL
concentration in plasma (Rat [7]; 10 min): 258 ng/mL
concentration in plasma (Rat [7]; 10 h): 150 ng/mL
SMILES: O=C(c1ccccc1)c1ccc(O)cc1O [2,4-Dihydroxybenzophenone]

concentration in plasma (Rat [8]; 1.5 h): 23.6 ng/mL
concentration in plasma (Rat [8]; 6 h): 8 ng/mL
concentration in plasma (Rat [9]; 0.5 h): 1520 ng/mL
concentration in plasma (Rat [9]; 0.75 h): 768 ng/mL
concentration in plasma (Rat [10]; 10 min): 424 ng/mL
concentration in plasma (Rat [10]; 6 h): 6.14 ng/mL
SMILES: C=CCc1ccc(OC)c(OC)c1 [Methyleugenol]

SMILES: O=S(=O)([O-])C(F)(F)C(F)(F)C(F)(F)C(F)(F)C(F)(F)C(F)(F)F.[K+] [Perfluorohexane-1-sulphonic acid – potassium salt]
concentration in kidney (Rat [11]): 42800 ng/g
concentration in liver (Rat [12]): 40300 ng/g
concentration in kidney (Rat [13]): 2640 ng/g
concentration in plasma (Rat [14]; 0.25 h): 6180 ng/mL
concentration in plasma (Rat [14]; 6 h): 68100 ng/mL
concentration in plasma (Rat [14]; 528 h): 13900 ng/mL
concentration in brain (Rat [15]): 1560 ng/g
concentration in liver (Rat [16]): 6730 ng/g
concentration in liver (Rat [17]): 70300 ng/g
concentration in brain (Rat [18]): 834 ng/g
concentration in brain (Rat [19]): 1390 ng/g
concentration in brain (Rat [20]): 1520 ng/g

concentration in plasma (Rat [21]): 70300 ng/mL
concentration in plasma (Rat [22]): 7700 ng/mL
SMILES: CCC1(c2ccccc2)C(=O)NCNC1=O [Primidone]

SMILES: c1ccncc1 [Pyridine]
concentration in plasma (Rat [23]; 0.25 h): 3670 ng/mL
concentration in plasma (Rat [23]; 6 h): 1390 ng/mL

SMILES: CC(C)[C@]12CC(=O)[C@H](C)[C@H]1C2 [alpha-Thujone]
concentration in brain (Rat [24]): 165 ng/g
concentration in plasma (Rat [25]): 247 ng/mL
concentration in plasma (Rat [26]): 240 ng/mL
concentration in plasma (Rat [27]): 95.4 ng/mL
concentration in plasma (Rat [28]): 464 ng/mL
concentration in plasma (Rat [29]): 201 ng/mL
